# Assay outcomes deposited in PubChem by several laboratories.
# The entries come from a sample that favours hits as a whole.
# Redox H2O2 prof = compounds producing H2O2 with reducing agent – biochemical, NIH compound library profiling, artefact control for MLSCN library redox annotation, primary screen; DTT-dependent redox cycling H2O2, phenol red/HRP absorbance; 100% = 100 µM peroxide control, 0% = buffer; activation, % at 10 µM; hit rate 0.03% among 200,000; AID 878;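 active means activation of at least 50% relative to the plate's high and low controls in the primary single-dose screen; inactive means activation below 50%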;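 further: compound incubated with DTT at 0.8 mM final as the reducing agent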
# L major viab = inhibitors of Leishmania major promastigote growth; Leishmania major promastigotes, resazurin fluorescence viability; inhibition, % at 10 µM; hit rate 9% among 200,000; AID 1063; in the data active means inhibition above about 50%;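 further: promastigotes grown with compound for 44 hours at 28 °C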
# MPTP inh = inhibitors of mitochondrial permeability transition pore. hit rate 1.4% among 360,000. AID 602449. inhibition, % at 10 µM. isolated mouse mitochondria, Ca2+ swelling absorbance, 30 min;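 active means inhibition of 50% or more, scaled per plate between neutral and stimulator controls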;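 further: 0% = DMSO wells given calcium and 100% = 1 mM EGTA wells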
# Lipid droplet = hepatic lipid droplet formation modulation; AML12 mouse hepatocytes, oleate lipid droplets, BODIPY imaging; inhibition, % at 6.5 µM; hit rate 0.4% among 240,000;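 active means lipid droplet intensity inhibited by at least 50%, with more than 500 cells counted; inconclusive means wells with under 300 cells, treated as cytotoxic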
#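 Material: mouse AML12 hepatocyte cell line, fixed after treatment; Timing: compound with oleate, overnight; Technique: high-content imaging of BODIPY-stained droplets and DAPI nuclei; Probe or stimulus: oleate, 100 µM final; Dosing: compound at 6.5 µM only.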
# T cruzi repl = blocks replication of Trypanosoma cruzi; T. cruzi beta-gal in NIH3T3, luminescence, 90 h; hit rate 1.4% among 300,000; inhibition, % (concentration not given with the values); AID 1885;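 active means mean inhibition across valid replicates above about 55%, limit read from the data; inconclusive means mean below that limit but half or more replicates reach it; inactive means mean below it, under half of replicates reach it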;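 further: signal also drops with host cell toxicity which is not excluded here; 0% = plate median of DMSO wells and 100% = zero luminescence signal; higher percent means less beta-gal luminescence so fewer parasites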
#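 Test system: β-gal T. cruzi (Tulahuen C4) inside NIH/3T3 cells / Quantity: 5,000 cells/well / Measured by: luminescence from GalScreen with 0.05% NP40, read after 60 min / Medium: DMEM plus 2% FBS / Measure: parasite load inhibition, % / Reagent: Tulahuen C4 trypomastigotes, 5000/well / Schedule: co-culture of at least 90 h after 3 h attachment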
# The depositor's hits bear a star; u = inconclusive; x = no result shown.
SMILES,Redox H2O2 prof,L major viab,MPTP inh,Lipid droplet,T cruzi repl
CC1CC(C)CN(CCCSc2ccccc2)C1 (centres undefined),-0.7,92.3*,0.1,2.5,4.7
COc1cccc(/C=C/C(=C2/C(=O)N(c3ccccc3)N=C2C)c2ccc(C)cc2)c1OC,5.1,28.0,3.8,74.4*,3.3
O=[N+]([O-])c1cc2cccnc2c2ncccc12,x,x,-0.3,-8.1,23.7
CCCCC[n+]1cccc2c3ccccc3ccc21,0.7,100.3*,3.4,-5.6,73.2*
c1ccc(CCN(Cc2ccccc2)C2CCN(C3CCCC3)CC2)cc1,-1.8,91.8*,15.3,11.0,33.4
CCCCCNc1nc(N2CCCC2)c2c(c1C#N)CCN(C)C2,0.7,55.9*,26.3,x,51.7
O=C(NCCCl)C1Cc2c(ccc3ccccc23)O1 (centres undefined),-1.1,-4.9,-0.1,-12.0,-8.2
CCN(CC)c1ccc(NC(=O)c2ccccc2OCC(=O)OC)cc1,-0.9,-4.7,1.2,3.4,-6.4
CCCCC[C@@H]1[C@H]2[C@H]3C(=O)N(c4ccccc4)C(=O)[C@H]3CC(=O)[C@H]2[C@H](c2ccccc2)N1S(=O)(=O)c1ccc(C)cc1,x,x,1.4,x,x
Cc1cc(S(=O)(=O)NCc2ccccc2)ccc1OCC(=O)NCc1ccncc1,x,x,-0.7,-6.7,6.6
O=C(Cc1ccccc1)N1CCN=C1SCc1ccc([N+](=O)[O-])cc1,1.2,92.7*,1.4,-14.8,6.9
N=c1ccn(CC(=O)c2ccc(-c3ccccc3)cc2)cc1,-1.2,99.0*,1.7,-16.4,57.8*
CNC(=S)NCCC(c1ccccc1)c1ccccc1,-0.5,0.8,4.4,14.0,0.8
CCNC(=S)N/N=C/c1cccs1,0.9,99.6*,0.1,10.0,-6.5
Fc1ccc(N2CCN(Cc3cnc(N4CCOCC4)s3)CC2)cc1,-1.6,63.6*,0.8,5.0,12.6
COc1cccc(CNC(=O)[C@@H]2CCCN2C(=O)[C@H]2CCCCN2C(=O)c2ccc(Cl)cc2)c1,x,x,0.2,x,x
CCOC(=O)C1(C)CCCN(C(=O)c2c(F)cccc2F)C1 (centres undefined),x,x,0.5,x,x
Cc1cc(C)c(NC(=O)CS(=O)CC(=O)Nc2ccc(F)cc2F)c(C)c1 (centres undefined),x,x,-0.1,9.2,-16.4
O=C(O)c1cccc(Nc2nc(-c3ccccc3)nc3ccccc23)c1,x,x,0.9,x,-1.0
CN1CCN(c2ncnc3c2ncn3[C@H]2CN(Cc3ccco3)C[C@@H](CO)O2)CC1,x,x,9.8,x,x
CCOC(=O)c1c(-n2c(C)cc(C=O)c2C)sc2c1CCCC2,-6.6,96.0*,6.7,x,23.4
COc1cccc(CN(Cc2cccnc2)S(=O)(=O)c2ccc(-n3cnnn3)c(C)c2)c1,1.1,99.6*,-0.1,x,7.7
COC(=O)c1ccc(S(=O)(=O)NC(C)(C)C)n1C,x,x,0.6,44.0,-3.7
O=C(Nc1cccc(S(=O)(=O)c2cccc(NC(=O)C3CC3)c2)c1)C1CC1,2.1,99.3*,9.5,14.1,-4.2
O=[N+]([O-])c1ccc(S(=O)(=O)CC(CN2CCOCC2)N2CCOCC2)cc1 (centres undefined),-1.5,6.4,-2.1,21.1,-0.2
SMILES,Redox H2O2 prof,L major viab,MPTP inh,Lipid droplet,T cruzi repl
O=C(NCc1nc2ccccc2[nH]1)C1=C[C@@H](C2CCCCC2)C[C@@H](OCc2ccc(CO)cc2)O1,0.5,73.7*,28.5,-12.3,37.5
CC(=O)c1ccc(OCC(O)CN2CCN(Cc3ccc4c(c3)OCO4)CC2)cc1 (centres undefined),-0.7,93.2*,-0.8,-2.9,-2.6
CCN(CC)S(=O)(=O)c1ccc2c(c1)N(CC(=O)Nc1cccnc1Cl)C(=O)CO2,0.4,0.4,1.3,-17.2,1.9
O=C(N/N=C/c1ccc(F)cc1)c1cccc(NC(=O)c2ccc(F)cc2)c1,x,x,2.4,19.2,2.1
COc1cc(CN2CCN(c3ccccc3C)CC2)cc([N+](=O)[O-])c1O,-0.2,7.1,0.5,0.9,4.4
COc1ccc(/C=N/NC(=S)Nc2ccccc2)cc1COc1ccc(F)cc1F,0.4,54.5*,1.1,16.4,11.6
CC(=O)NC(c1ccc(Cl)cc1Cl)c1ccc2cccnc2c1O (centres undefined),x,x,-1.4,-47.5,62.1*
Cc1cncn1CCc1nc2c3ccccc3nc(SCC(=O)Nc3cccc(Cl)c3)n2n1,-0.5,100.4*,0.9,-40.7,40.6
C(=N\NC1=Nc2cccc3cccc1c23)/c1ccccn1,0.4,100.3*,3.8,4.4,65.4*
O=S(=O)(CC(CN1CCCCC1)N1CCCCC1)c1ccccc1 (centres undefined),-0.5,98.4*,0.2,-0.5,-14.8
CCOc1cc(/C=C/C(=O)N(CC)CC(=O)NCc2cccs2)cc(Cl)c1OC,x,x,-1.1,x,6.8
COc1ccc(OC)c(NC(=O)CSc2nc(=O)n(Cc3ccccn3)c3c2CCC3)c1,x,x,2.1,x,3.8
CC(=O)C(/C=N/c1cc(-c2ccc(C)cc2)nn1-c1ccccc1)=C(\C)O,0.1,63.5*,3.5,0.3,-6.6
Cc1ccc(C(=O)O/N=C/c2ccc3c(c2)OCO3)cc1,0.5,59.0*,0.0,1.4,-12.8
COc1cccc(Cn2cnc3c(NS(=O)(=O)c4ccc(Cl)cc4)c(C)c(C)cc32)c1,1.3,50.4*,2.4,-5.9,-27.4
COc1ccc(CN2C(=O)C(CC(=O)NC3CCCC3)CC(C(=O)N(C)C)=C2C)cc1 (centres undefined),x,x,1.1,x,x
Cc1[nH]n(-c2ccccc2)c(=O)c1C(C[N+](=O)[O-])c1ccc(F)cc1 (centres undefined),-0.6,60.5*,4.0,-21.4,2.1
CC(=O)c1cccc(NC(=O)/C=C/c2ccc([N+](=O)[O-])s2)c1,-0.5,14.9,4.5,-0.1,55.9*
CCc1ccc(C(=O)NN(C(=O)c2ccc(CC)cc2)C(C)(C)C)cc1,-0.8,98.0*,2.7,33.0,12.1
Cc1cccc(NC(=S)NNC(=S)NCc2ccccc2)c1,0.0,-5.8,42.2,12.0,-5.9
Cc1ccc(C(=O)Nc2cccc(NC(=O)CN3CCCCC3)c2)cc1,x,x,-0.1,13.7,8.4
COc1ccc(OC)c(Nc2nc(NCc3ccco3)c3ccccc3n2)c1,x,x,7.3,-5.2,49.2
CCOC(=O)c1sc2nc(CC(=O)OC)nc(N3CCN(c4ccc(OC)cc4)CC3)c2c1C,-0.6,21.1,1.9,-2.3,63.1*
COc1cc2c(cc1OC)CN(C(=O)c1cc(S(=O)(=O)N3CCOCC3)c(Cl)cc1Cl)CC2,x,x,-1.2,-38.7,-12.5
COc1ccc(NC(=S)N2CCC(C(=O)N3CCCCCC3)CC2)cc1,-2.8,-7.0,1.8,x,17.2
SMILES,Redox H2O2 prof,L major viab,MPTP inh,Lipid droplet,T cruzi repl
CCN(CCCNC(=O)COc1cc(=O)n(C)c2ccccc12)c1ccccc1,1.7,64.9*,2.4,x,21.1
CC1CCN(S(=O)(=O)c2ccc(S(=O)(=O)N3CCCN(Cc4ccccc4)C3)cc2)CC1,1.0,86.3*,x,x,x
CCCOc1ccc(C(=O)C(CN2CCOCC2)c2ccccc2)cc1 (centres undefined),-3.6,100.4*,-1.0,x,-8.8
CCNC(=O)C1CCCN(C(=O)c2cccc(Cl)c2)CC1 (centres undefined),x,x,1.8,x,x
COC(=O)c1cn(-c2ccc(Cl)cc2)c(=O)c2ccccc12,0.1,57.8*,0.6,10.6,-9.6
CCN(C(=S)Nc1cccc(C)c1)c1ccccc1,-0.5,3.2,0.0,-1.2,-4.6
N#CC1=C(SCc2ccccc2)NC(=O)CC1c1cccc(O)c1 (centres undefined),-1.7,61.8*,0.2,x,23.0
